From PubChem BioAssay
MT1-MMP act inh = MT1-MMP (human) activation inhibition; P50281; HT1080 RFP-PRO-GFP cells, GFP/RFP ratio fluorescence, overnight; percent of plate control window, DMSO zero; GFP/RFP ratio change, % at 20 µM; 0.061% of 360,000 active;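 active = GFP/RFP ratio change of at least 30% with cell ATP level not reduced by more than half and red fluorescence within 50% of control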
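system = RFP-PRO-GFP reporter HT1080 cells | dosing = 20 µM single dose, 1% DMSO | timing = overnight cell settling, then overnight compound exposure, 37 °C, 5% CO2 | read-out basis = GFP/RFP fluorescence ratio | controls = DMSO and RFP-L50D-GFP cell wells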
ADAM17 inh = ADAM17 inhibition, QFRET primary screen; 0.83% of 370,000 active; recombinant ADAM17, EDANS/DABCYL FRET peptide cleavage; inhibition, % at 6.95 µM; P78536;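 active = inhibition above the mean of compounds lying between control limits plus 3 SD, set per campaign, cut at about 8.5% in these data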
Target sequence (P78536 215-824 limits assumed): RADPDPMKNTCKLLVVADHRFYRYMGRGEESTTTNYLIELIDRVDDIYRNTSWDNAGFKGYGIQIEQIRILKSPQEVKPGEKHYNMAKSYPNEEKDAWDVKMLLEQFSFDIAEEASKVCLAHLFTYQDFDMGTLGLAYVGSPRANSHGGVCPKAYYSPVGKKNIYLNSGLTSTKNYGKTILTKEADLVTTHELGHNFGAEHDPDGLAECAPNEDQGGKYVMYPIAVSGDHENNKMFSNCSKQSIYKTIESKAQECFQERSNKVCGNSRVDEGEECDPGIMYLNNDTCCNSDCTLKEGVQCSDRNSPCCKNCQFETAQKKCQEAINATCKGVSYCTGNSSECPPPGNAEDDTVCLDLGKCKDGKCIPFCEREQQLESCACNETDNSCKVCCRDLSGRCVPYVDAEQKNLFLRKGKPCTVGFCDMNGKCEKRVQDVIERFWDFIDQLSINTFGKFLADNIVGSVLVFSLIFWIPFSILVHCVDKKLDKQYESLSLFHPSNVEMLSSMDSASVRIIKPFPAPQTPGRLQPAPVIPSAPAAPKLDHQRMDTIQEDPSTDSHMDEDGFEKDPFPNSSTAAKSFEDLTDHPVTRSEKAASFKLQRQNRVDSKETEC
SKN-1 inh = inhibitors of C. elegans SKN-1 | C. elegans VP596 Pgst-4::GFP/RFP ratio, acrylamide-induced, 24 h | 0.49% of 360,000 active | inhibition, % at 21.8 µM | AID 624304;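 active = interference check ratio from 0.5 to 1.5 plus GFP to RFP signal ratio inhibition reaching or exceeding a fixed threshold, cut at about 30% in these data, passing the limit was not always enough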
GRIN3A LBD mod = NR3A (human) ligand-binding domain modulation; NR3A LBD differential scanning fluorimetry, Tm shift; 0% = protein alone, 100% = glycine-bound protein; Tm shift relative to glycine control, % at 25 µM; 2.5% of 340,000 active; AID 1259313;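 active = melting temperature shift of at least 10% of the positive control shift, at one fixed dose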
MPTP block = blocks calcium-induced mitochondrial swelling. isolated mouse mitochondria, Ca2+ swelling absorbance, 30 min. inhibition, % at 10 µM. 1.4% of 360,000 active;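 active = inhibition of 50% or more, scaled per plate between neutral and stimulator controls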
ADAM10 inh = ADAM10 inhibition, QFRET primary screen; recombinant ADAM10, EDANS/DABCYL FRET peptide cleavage, 3 h; O14672; inhibition, % at 7 µM; 0.62% of 370,000 active; AID 720582;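 active = inhibition above a per-campaign cutoff equal to the mean of compounds falling between control-based bounds plus 3 SD, cut at about 20% in these data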
MPTP counter = mitochondrial membrane potential, counter-screen; shares compounds with MPTP block; isolated mitochondria, Rhodamine 123 fluorescence; inhibition, % at 10 µM; 78% of 5,000 active; in the data active = inhibition above about 22%
MPTP swell DR = dose response confirmation of mitochondrial permeability transition pore inhibitors; isolated mitochondria swelling, absorbance; IC50, µM; shares compounds with MPTP block; 58% of 780 active; in the data active = IC50 below about 20 µM
MPTP cs DR = counter-screen for mitochondrial permeability transition pore inhibitors, dose response | shares compounds with MPTP block | isolated mitochondria counterscreen, fluorescence read-out | IC50, µM | 49% of 780 active; in the data active = IC50 below about 80 µM
Numbers stand for hits; n = inactive; x = not tested or not shown. Compounds with a hit are over-represented: about 4.7% of the library has one in this group of screens.

SMILES | MT1-MMP act inh | ADAM17 inh | SKN-1 inh | GRIN3A LBD mod | MPTP block | ADAM10 inh | MPTP counter | others
C=CCn1c(C(C)NC(=O)c2ccccc2)n[nH]c1=S (configuration not stated) | n | n | n | n | n | n | x
Cc1ccc(-c2cc(C(=O)Nc3ccc(S(=O)(=O)N4CC(C)OC(C)C4)cc3)[nH]n2)c(O)c1 (configuration not stated) | n | n | n | 30 | 51 | n | 69
CCCCc1c(Cc2ccccc2)ncn1CCc1ccccc1OC | n | n | n | x | 85.0 | n | 114.0
COc1ccccc1CNc1nc(NCc2ccccc2OC)c2sccc2n1 | n | n | n | x | 85.2 | n | 114.6
CCOc1cc(C)nc(N2CCC(C(=O)NC3CC3)CC2)n1 | n | n | n | n | n | n | x
CCCCCCCCCn1c2c(c(=N)c3c1CCC3)CCCC2 | n | x | n | n | 104 | x | 101
CCCCn1c(SCC(=O)c2ccc(O)c(O)c2)nc2ccsc2c1=O | n | x | n | 25 | 52 | x | 30
Cc1occc(=O)c1OC(=O)Nc1ccc(Cl)c(Cl)c1 | n | n | n | 38.5 | 99.0 | n | 78.2
CC(C)(C)c1ccc(OCC(=O)N2CCCCCC2)c(Br)c1 | n | n | n | n | n | n | x
CCn1c(N2CCN(C(=O)/C=C/c3ccccc3)CC2)nc2ccccc21 | n | n | n | n | n | n | x
C#CCOCCOCCOCCNc1nc(N2CCN(C(=O)CCCCCCCCCCNC(=O)Cn3cc(C[C@@H](C)O)nn3)CC2)nc(N2CCN(C(=O)CCCCCCCCCCNC(=O)[C@@H]([C@H](C)CC)n3cc(CCCCCN)nn3)CC2)n1 | n | x | n | n | n | x | x
C=CCC[C@H](Cc1ccc(F)cc1)C(=O)OC[C@@H](C)NC(=O)[C@@H](CC=C)CC(=O)N[C@H](CO)Cc1ccccc1 | n | n | n | n | n | n | x
O=C(O)c1cnc(N2CCOCC2)nc1 | n | n | n | n | n | n | x
O=C(COc1ccc(-c2ccccc2)cc1)Nc1cccnc1 | n | n | n | n | 87 | n | 102
COc1cccc(NC(=O)Nc2ccc(C(C)(C)C)cc2)c1 | n | n | n | 18 | 79 | n | 81
CN(C(=O)c1ccc(NC(=O)Cc2cccc(NC(=O)C3CCCN(C(=O)c4ccccc4)C3)c2)cc1)C1CC1 (configuration not stated) | n | n | n | n | n | n | x
CCOc1ccc(NC(=O)Nc2cc(C)ccc2F)cc1 | n | n | n | n | n | n | x
COc1cc(NC(=O)c2ccccc2)ccc1NC(=O)c1cc2ccccc2o1 | n | n | n | n | n | n | x
CC1(C)CC(=O)C/C(=N\NC(=S)NCc2ccccc2)C1 | n | n | n | n | n | n | x
O=C(Nc1ccc(Br)cc1)NC1CCCCCCC1 | n | n | n | 11 | 88 | n | 96
CN(Cc1ccc(C(C)(C)C)cc1)Cc1cccc2ccccc12 | x | n | x | x | x | n | x
CS(=O)(=O)N(CC(=O)Nc1ccccc1C(=O)N1CCOCC1)c1ccccc1 | n | n | n | n | n | n | x
O=C(N/N=C/c1ccccn1)c1cc(-c2ccc(Br)s2)[nH]n1 | n | n | n | n | n | n | x
Oc1ccc(Cl)cc1-c1cc(C(F)(F)C(F)F)nc(-c2ccccc2)n1 | n | n | n | n | 90 | n | n | MPTP swell DR=8.1;MPTP cs DR=<2.5
O=C(COC(=O)c1ccccc1O)NC(c1ccccc1)c1ccccc1 | n | n | n | n | n | n | x
SMILES | MT1-MMP act inh | ADAM17 inh | SKN-1 inh | GRIN3A LBD mod | MPTP block | ADAM10 inh | MPTP counter | others
Cc1ccc(N2CC(C(=O)Nc3nnc(SCC(N)=O)s3)CC2=O)cc1C (configuration not stated) | n | n | n | n | n | n | x
CCc1cccc(C)c1NC(=O)c1cc(-c2ccncc2)nc2ccccc12 | n | n | n | n | n | n | x
CCOc1cc(CNCc2ccccc2)ccc1OCc1ccc(Cl)cc1 | n | n | n | n | 68 | n | 73
N=c1c(S(=O)(=O)c2ccc(Cl)cc2)cc2c(=O)n3ccccc3nc2n1CCN1CCOCC1 | n | n | n | n | 59.6 | n | n | MPTP swell DR=n;MPTP cs DR=n
S=C(Nc1ccccc1)Nc1ccc(Cl)cc1Cl | n | n | n | n | 61 | n | 79
O=C(Nc1cccc(C(F)(F)F)c1)c1cccnc1NCCc1ccccc1 | n | n | n | 28 | 80 | n | 70
Cc1c(-c2ccccc2)n[nH]c1C(=O)NN | n | n | n | n | n | n | x
CN1CCN(CC(=O)N2CCn3c4c(c5cc(C6CCCCC6)ccc53)CCCC42)CC1 (configuration not stated) | n | x | n | n | 98 | x | n
COc1ccccc1CNc1nc(NCC2CC2)nc2ccsc12 | n | n | n | x | 79.7 | n | 91.7
Cc1c(CCOC(=O)CC23CC4CC(CC(C)(C4)C2)C3)sc[n+]1CC(=O)c1ccccc1 | n | n | n | n | 68 | n | 24
NS(=O)(=O)c1ccc(NC(=O)c2cccc(N3C(=O)c4ccccc4C3=O)c2)cc1 | n | n | n | n | n | n | x
CC1CC(C)CN(C(=O)CCNC(=O)Cn2ccc3ccccc3c2=O)C1 (configuration not stated) | n | n | n | n | n | n | x
O=c1cc(-c2ccccc2)c2c([nH]1)CCCC2 | n | n | n | n | n | n | x
N#CC(C(=O)Nc1ccccc1)=C1CCCCC1 | n | n | n | n | n | n | x
Cc1ccc(-n2ncc3c(N4CCN(c5ccccc5)CC4)ncnc32)c(C)c1 | n | n | n | n | 51 | n | 34
O=C(NCc1ccc2c(c1)OCO2)C1CCCN1S(=O)(=O)c1ccc(Cl)cc1 (configuration not stated) | n | n | n | n | n | n | x
CCN(CC)c1ccc(/C=N/N(c2ccccc2)c2ccccc2)c(O)c1 | n | n | n | n | 97 | n | 54
COc1ccccc1C(=O)Nc1ccc2c(c1)nc(CCNC(C)=O)n2C | n | n | n | n | n | n | x
COc1ccc(CCNCc2ccc(OCc3ccccc3)cc2)cc1 | n | n | n | n | 98 | n | n | MPTP swell DR=4.4;MPTP cs DR=28
Cc1ccc(N2CCN(/N=C/c3cccnc3)CC2)cc1 | n | n | n | n | n | n | x
COc1ccc(NC(=S)Nc2cccc(S(=O)(=O)N3CCCCC3)c2)cc1 | n | n | n | n | 67.9 | n | 87.7
Cc1ccc(OCCCCn2cnc3ccccc32)c(C)c1 | n | n | 44.4 | n | 92.6 | n | 93.4
